Experimental data as given in ChEMBL document CHEMBL4270646, “Novel antimalarial chloroquine- and primaquine-quinoxaline 1,4-di-N-oxide hybrids: Design, synthesis, Plasmodium life cycle stage profile, and preliminary toxicity studies” (Eur J Med Chem, 2018).
Active and inactive are the calls of the source. The calls are words filed in the database; no cut-off is given here.

What was measured:
Plasmodium yoelii [1] = assay: Antiplasmodial activity against Plasmodium yoelii 17XNL sporozoites infected in BALB/c mouse assessed as decrease in parasitaemia in blood at 100 mg/kg, po measured at day 4 by […] relative to control; type: functional; set-up: scale not given: the % may be the effect or the level left
Procedure, shortened: (§1)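 BALB/c mice (6-8 weeks, 20-23 g), n=4 per hybrid group and n=5 per control. Dosed orally at 100 mg/kg (100 µL) on days -1, 0, +1 and +2. Vehicle was DMSO 100%; primaquine diphosphate given at 30 mg/kg daily. On day 0, 5 x 10^3 cryopreserved P. yoelii 17XNL sporozoites injected i.v. Parasitaemia read by Giemsa smear and SYBR Green flow cytometry. Groups compared by Kruskal-Wallis test.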

Plasmodium berghei = assay: Antiplasmodial activity against GFP-expressing gametocytes of Plasmodium berghei sporozoites in Anopheles stephensi mosquitoes feeded on blood from infected Swiss mouse assessed as reduction in mosquito infection at 100 mg/kg, ip pretreated for 1.5 hrs followed by blood feeding of mosquito and measured at 8 days post mosquitoes infection by fluorescence microscopic method relative to control; type: functional; set-up: scale not given: the % may be the effect or the level left
Procedure, shortened: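 Swiss mice (female, 6 weeks) infected i.p. with PbGFP-infected red cells (200 µL, 3000 parasites/µL). Gametocytes monitored 4 days by Giemsa smear and exflagellation. Hybrid given i.p. at 100 mg/kg in DMSO 1.5 h before A. stephensi fed 1 h on mice with 1% gametocytes. Controls were untreated and DMSO-treated mice. Thirty mosquitoes per group dissected after 8 days. Midgut oocysts counted by fluorescence microscopy against control mosquitoes taken as 100%.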

[2] = Genotoxicity in Salmonella typhimurium TA1535 harboring pSK1002 assessed as bacterial survival at 0.001 to 0.063 mg/ml after 4 hrs in presence of Sprague-Dawley rat liver S9 fraction by SOS/umu assay relative to control; type: toxicity, organism-based; conditions: salmonella enterica subsp. enterica serovar typhimurium; read-out: Survival
Procedure, shortened: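 Log-phase S. typhimurium TA1535/pSK1002 (OD600 0.15–0.4) exposed for 4 h at 37°C with shaking, with 10% rat S9 mix or PBS. Eleven twofold dilutions tested from 1 mg/mL final; DMSO as solvent control. A600 read. Survival expressed as % of negative-control A600.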

Plasmodium yoelii [3] = assay: Potency index, ratio of primaquine IC50 to compound IC50 for GFP-expressing Plasmodium yoelii sporozoites infected in human HepG2 cells expressing CD81; type: functional
Mus musculus [4] = assay: Acute toxicity in BALB/c mouse assessed as appearance of normal coloured mucosa at 300 to 500 mg/kg, po administered as single dose measured every day for 14 days; type: organism-based; conditions: in vivo, 336 h
Procedure, shortened: (§2)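 Female BALB/c mice, 6-8 weeks old, 20-23 g, in groups of three. Single oral dose of 300 or 500 mg/kg; vehicle DMSO 100% given to controls. Mice watched for signs of toxicity for 4 h after dosing. Physical appearance, injury, pain and illness recorded daily for 14 days. Euthanasia in a CO2 chamber on day 14 or earlier if suffering.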

Mus musculus [5] = assay: Acute toxicity in BALB/c mouse assessed as effect on total bilirubin level at 300 to 500 mg/kg, po administered as single dose measured at day 14; type: organism-based; conditions: in vivo
Plasmodium yoelii [6] = assay: Antiplasmodial activity against Plasmodium yoelii 17XNL sporozoites infected in BALB/c mouse assessed as decrease in peripheral blood parasite levels at 100 mg/kg, po measured at day 5 by […]; type: functional, organism-based; procedure, shortened: as §1
[7] = Genotoxicity in Salmonella typhimurium TA1535 harboring pSK1002 assessed as umu gene induction at 0.001 to 0.063 mg/ml after 4 hrs in presence of Sprague-Dawley rat liver S9 fraction by beta-galactosidase reporter gene assay relative to control; type: toxicity, organism-based; conditions: salmonella enterica subsp. enterica serovar typhimurium; read-out: FC
Procedure, shortened: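 SOS/umu test, 4 h at 37°C, with S9 mix or PBS. Positive controls 4-NQO (2.5 µg/mL final, no S9) and 2-AA (0.0125 mg/mL final, with S9). Aliquots incubated with ONPG 0.9 mg/mL in B-buffer for 30 min at 28°C, then stopped with 1 M Na2CO3. Activity calculated as A420/A600. Induction factor is the ratio to the DMSO control; genotoxic if ≥2 at ≥80% survival.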

Mus musculus [8] = assay: Acute toxicity in BALB/c mouse assessed as effect on blood urea nitrogen level at 300 to 500 mg/kg, po administered as single dose measured at day 14; type: organism-based; conditions: in vivo
[9] = Selectivity index, ratio of CC50 for human HepG2 cells to IC50 for multidrug-resistant Plasmodium falciparum […]; type: toxicity; conditions: read-out: Ratio CC50/IC50
Procedure, shortened: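 Selectivity index = HepG2 CC50 / FCR-3 IC50. CC50 from MTT assay after 48 h exposure, A550. IC50 from 48 h Hoechst 33342 flow-cytometry assay.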

Plasmodium yoelii [10] = assay: Antiplasmodial activity against Plasmodium yoelii 17XNL sporozoites infected in BALB/c mouse assessed as incident of decrease in peripheral blood parasite levels at 100 mg/kg, po measured at day 1 by […] relative to control; type: functional; set-up: scale not given: the % may be the effect or the level left; procedure, shortened: as §1
[11] = Cytotoxicity against human HepG2 cells assessed as reduction in cell viability after 48 hrs by MTT assay; type: cell-based
Procedure, shortened: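 Cells seeded at 2 × 10^5 per well and allowed 24 h at 37°C, 5% CO2 to form a monolayer. Dilutions added in triplicate and incubated 48 h. MTT (2 mg/mL) then added for 4 h, followed by DMSO for 20 min at room temperature. Absorbance read at 550 nm; DMSO diluent and untreated cells served as negative controls. CC50 derived from the curve.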

Mus musculus [12] = assay: Acute toxicity in BALB/c mouse assessed as mouse survival at 300 mg/kg, po administered as single dose measured every day for 14 days; type: organism-based; conditions: in vivo, 336 h; procedure, shortened: as §2
Plasmodium yoelii [13] = assay: Antiplasmodial activity against GFP-harboring Plasmodium yoelii sporozoites infected in human HepG2 cells expressing CD81 assessed as reduction in parasite growth treated every 24 hrs by DAPI staining-based fluorescence microscopic analysis; type: functional, organism-based; conditions: HepG2, 24 h
Procedure, shortened: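 Collagen-coated wells seeded with HepG2 (P. berghei), HepG2-CD81 (P. yoelii) or primary human hepatocytes (P. falciparum). Sporozoites added: 5×10^3 to 1×10^4 per well to the cell lines, 2.5×10^4 per well to hepatocytes. Compounds given at infection: top 10 µg/mL plus seven serial dilutions, renewed at 3 h and then every 24 h. Cultures grown 40 h (cell lines) or 8 days (hepatocytes) at 37°C. Methanol-fixed, HSP70 immunolabelled, DAPI counterstained. IC50 from logistic regression; triplicate.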

Mus musculus [14] = assay: Acute toxicity in BALB/c mouse assessed as appearance of bright hair without erection at 300 to 500 mg/kg, po administered as single dose measured every day for 14 days; type: organism-based; conditions: in vivo, 336 h; procedure, shortened: as §2
[15] = Selectivity index, ratio of CC50 for human primary hepatocytes to IC50 for GFP-expressing Plasmodium falciparum sporozoites; type: toxicity; conditions: read-out: Ratio CC50/IC50
Procedure, shortened: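 Selectivity index = CC50 (matching cell) / IC50 (matching parasite). Cell–parasite pairs: HepG2-CD81 with P. yoelii, HepG2 with P. berghei, human hepatocytes with P. falciparum.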

Mus musculus [16] = assay: Acute toxicity in BALB/c mouse assessed as effect on creatinine level at 300 to 500 mg/kg, po administered as single dose measured at day 14; type: organism-based; conditions: in vivo
Mus musculus [17] = assay: Acute toxicity in BALB/c mouse assessed as appearance of clear and bright eyes at 300 to 500 mg/kg, po administered as single dose measured every day for 14 days; type: organism-based; conditions: in vivo, 336 h; procedure, shortened: as §2

COc1cc(NC(C)CCCNC(=O)c2c(C)[n+]([O-])c3ccccc3[n+]2[O-])c2ncccc2c1 (stereo not drawn)
Activity (Plasmodium yoelii [1]): 95.97%
Activity (Plasmodium berghei): 20%
viability at 4 h [2]: > 80%
Ratio IC50 (Plasmodium yoelii [3]): 1.5
Activity (Mus musculus [4]): Non-Toxic
Activity (Mus musculus [5]): Non-Toxic
Activity (Plasmodium yoelii [6]): Active
fold induction at 4 h [7]: < 2
Activity (Mus musculus [8]): Non-Toxic
selectivity ratio [9]: 0.58
Activity (Plasmodium yoelii [10]): 25%
CC50 at 48 h [11]: 39.5 µM
Activity (Mus musculus [12]): Non-Toxic
IC50 (Plasmodium yoelii [13]): 1.39 µM
Activity (Mus musculus [14]): Non-Toxic
selectivity ratio [15]: 39.5
Activity (Mus musculus [16]): Non-Toxic
Activity (Mus musculus [17]): Non-Toxic
